Shown are actives, neighbours in structure and some others; about 3% of the full set was active somewhere.
5HT1a ag: 5-HT1a (human) receptor agonism | 65,000 tested, 0.56% active | activation, % at 10 µM | P08908 | CHO 5-HT1a Ga15 NFAT-bla reporter, FRET ratio; 0% basal, 100% maximal reference agonist;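 active = activation above the screen-wide mean activation plus 3 SD, cut at about 19% in these data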;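 note: 0% = DMSO wells and 100% = 5-CT at EC100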
5HT1E antag: 5-HT1E (human) receptor antagonism | inhibition, % at 6 µM | 65,000 tested, 0.99% active | CHO 5-HT1E Ga15 NFAT-bla reporter, FRET, antagonist | P28566;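 active = inhibition above a set limit, the mean inhibition across every tested compound plus 3 SD, cut at about 29% in these data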;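 note: signal is the 460 over 535 nm emission ratio of beta-lactamase substrate; 0% = agonist plus DMSO wells and 100% = wells without agonist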
Target sequence (P28566 whole entry, looked up): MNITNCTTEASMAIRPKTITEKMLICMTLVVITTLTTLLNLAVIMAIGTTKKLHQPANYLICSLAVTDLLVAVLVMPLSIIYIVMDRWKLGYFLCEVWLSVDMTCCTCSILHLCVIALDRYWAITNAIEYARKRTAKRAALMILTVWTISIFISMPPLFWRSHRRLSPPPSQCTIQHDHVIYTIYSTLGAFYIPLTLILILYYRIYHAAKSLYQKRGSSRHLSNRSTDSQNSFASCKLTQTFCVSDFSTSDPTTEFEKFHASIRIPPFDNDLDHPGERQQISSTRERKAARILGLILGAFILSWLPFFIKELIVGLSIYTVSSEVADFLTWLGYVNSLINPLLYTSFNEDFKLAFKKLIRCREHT
5-HT1A blocker: blocks the human serotonin 5-HT1a receptor | 62,000 tested, 0.68% active | CHO 5-HT1a Ga15 NFAT-bla reporter, antagonist mode | P08908 | inhibition, % at 10 µM | AID 612;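 active = inhibition above the mean of all tested compounds plus 3 SD, cut at about 43% in these data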;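 note: receptor stimulated by 5-CT agonist at 100 nM near EC80; beta-lactamase reporter measured by ratiometric fluorescence of a cleavable substrate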
5HT1E ag: activates the human 5-HT1E serotonin receptor | P28566 | CHO 5-HT1E Ga15 NFAT-bla reporter, FRET; 0% DMSO wells, 100% control agonist wells | activation, % at 6 µM | 65,000 tested, 0.69% active;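 active = activation above a set limit, the screen-wide mean activation plus 3 SD, cut at about 8.5% in these data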;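 note: 100% = positive control agonist at 1 µM giving full maximal response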
S1P1 ag-PAM: agonists and agonism potentiators of human S1P1 receptor; 56,000 tested, 0.57% active; S1P1 CRE-bla cells, forskolin, beta-lactamase FRET, potentiator mode; S1P1 agonist co-added at EC20, 2 nM; 100% = saturating reference agonist, 0% = basal; P21453; AID 449; activation, % at 9.5 µM;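 active = activation above a cutoff set at the mean activation of all tested compounds plus 3 SD, cut at about 54% in these data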;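 note: forskolin at 4 µM as EC80 and the EC20 agonist is SEW2871; 100% = SEW2871 at its EC100 plus forskolin at EC80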
S1P3 agonist: activates the human S1P3 receptor; activation, % at 4.5 µM; 60,000 tested, 0.1% active; S1P3 NFAT-BLA reporter cells, agonism, FRET ratio; relative to 1 µM S1P, basal subtracted;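 active = activation above the screen-wide mean plus 3 SD, cut at about 4.5% in these data, passing the limit was not always enough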
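Assay system: stable CHO line with human S1P3, Gα16, NFAT-BLA reporter; Detection: FRET β-lactamase substrate fluorescence, excitation 405 nm, 460/535 nm emission ratio, background-subtracted; Read-out: percent activation versus median 1 µM S1P response, basal-subtracted, per plate; Incubation: cells plated overnight, compound 4 h 37 °C, substrate 2 h RT.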
The depositor's hits bear a star; · = not tested or not shown.

SMILES	5HT1a ag	5HT1E antag	5-HT1A blocker	5HT1E ag	S1P1 ag-PAM	S1P3 agonist
COC(=O)c1ccc(-c2sc3nc(N4CCOCC4)c4c(c3c2N)CCCC4)o1	25*	12	·	5	-34	1
COc1ccc(C2=NOC(C(=O)NCc3ccc(F)cc3)C2)cc1OC (centres undefined)	-2	70*	34	0	8	1
COc1ccc(OCC(O)Cn2c(=N)n(Cc3ccccc3)c3ccccc32)cc1 (centres undefined)	-3	12	48*	-2	9	-1
CCN(CC)S(=O)(=O)c1ccc2oc(SCc3ccc(F)cc3)nc2c1	1	2	-6	0	10	-2
c1ccc(Cn2nnc3c(N4CCc5ccccc5C4)ncnc32)cc1	96*	4	-7	0	-5	0
COc1cc(OC)nc(NC(=O)COC(=O)C2CCCCC2)n1	91*	-1	-1	1	4	-1
CC1CN(C2CCN(S(=O)(=O)c3ccccc3)CC2)CC(C)O1 (centres undefined)	-1	52*	·	-1	11	-4
FC(F)(F)c1ccc(N2CCN(c3cc(-c4ccccc4)nc4ncnn34)CC2)nc1	0	4	-17	0	108*	-1
CCOc1ccccc1OCCCCCc1c(C)n[nH]c1C	0	5	20	-1	89*	0
COc1ccccc1C1CC(=O)Nc2cc3c(cc21)OCCO3 (centres undefined)	0	47*	27	-1	-1	-1
CC(C)Cc1nc(N2CCOCC2)c(C#N)c2c1COC(C)(C)C2	2	3	·	0	-12	0
CCc1ccc(CCC(=O)Nc2sc3c(c2C#N)CCCC3)o1	-3	53*	61*	0	·	20
CC(NS(=O)(=O)c1ccc(F)cc1)C(=O)NCc1ccncc1 (centres undefined)	-1	-3	-2	0	-14	0
COc1ccccc1CN(CC(=O)NCc1ccco1)C(=O)CNS(=O)(=O)c1ccccc1	-2	-2	0	-1	7	-1
CSc1nc2ccccc2n1CC(=O)Nc1ccc(C)c(C)c1	-1	1	11	15*	·	·
CCCCOc1ccc(CN(C)c2ncnc(N)n2)cc1	0	32*	·	0	4	-6
C=C1[C@@H](C)C2[C@H](Cc3ccccc3)NC(=O)[C@]23OC(=O)CC[C@H](O)CCC[C@H](C)C/C=C/[C@H]3[C@@H]1O (some centres undefined)	-2	34*	·	0	-3	3
CCc1c(C)sc(NC(=O)c2cc(C)on2)c1C#N	-2	-3	0	0	-1	0
O=C(c1noc2c1CCCC2)N1CCN(C(c2ccccc2)c2ccccc2)CC1	-4	-7	0	0	30	0
COc1cccc(-c2nc(-c3ccc(NC(=O)c4cccnc4)cc3)no2)c1	-4	6	-2	0	60*	-1
CC(=O)Oc1ccc2cc(-c3nc4ccccc4n3C)c(=O)oc2c1	89*	33*	-54	21*	-17	5.7*
O=C(NCC1CCCO1)C1C2C=CC3(CN(Cc4cccs4)C(=O)C13)O2 (centres undefined)	-1	2	7	29*	-11	-1
O=C(NCc1ccco1)C1CCN(C(=O)c2cc3sccc3n2Cc2ccc(Cl)cc2)CC1	0	0	45*	-1	58	-1
CCOc1ccccc1-n1c(SCC(=O)N(C(C)C)C(C)C)nnc1-c1cccnc1	0	4	4	-2	3	-1
O=C(NCC1CCCO1)c1cc2n(n1)C(C(F)(F)F)CC(c1ccc(F)cc1)N2 (centres undefined)	-4	-7	-8	0	-1	0
SMILES	5HT1a ag	5HT1E antag	5-HT1A blocker	5HT1E ag	S1P1 ag-PAM	S1P3 agonist
CCOC(=O)CCNC(=O)Nc1ccc2nc(C)n(Cc3cccc(Cl)c3)c(=O)c2c1	1	4	0	1	-2	0
Nc1nsc2ccccc12	-6	25	73*	-2	39	-2
C=CCn1c(N)c(C(=O)OC(C)(C)C)c2nc3ccccc3nc21	4	12	·	2	-18	-2
O=c1n(CCCN2CCN(c3cccc(Cl)c3)CC2)nc2ccccn12	5	3	·	9.5*	14	-2
O=S1(=O)C=C(Sc2nc3cc(Cl)ccc3o2)c2ccccc21	-4	80*	94*	-1	80*	-1
Cc1oc(-c2ccc(Cl)cc2)nc1CN1CCCC(C(=O)NCc2ccccn2)C1 (centres undefined)	1	-2	2	1	5	0
COc1cccc(-c2cc(C(F)(F)F)nc(NCc3ccco3)n2)c1	-1	9	47*	-1	·	·
COC(=O)c1ccc(NC(=O)CCN2CCN(c3ccccc3)CC2)cc1	2	4	44*	0	16	-2
O=C(c1ccccc1)N1CCN(c2ccc(NCc3ccc4c(c3)OCO4)cc2)CC1	-2	15	6	0	10	0
CC(=O)N1CCC(C(=O)Nc2ccccc2)(N(Cc2ccccc2)C(=O)c2cccnc2)CC1	0	9	5	0	·	·
O=C(NC1CCCCC1)C(c1ccco1)N(Cc1ccco1)C(=O)c1ccco1 (centres undefined)	1	-5	49*	-1	9	-1
CCCCCOC(=O)Cn1c(SCC(=O)Nc2ccccc2)nc2c1c(=O)[nH]c(=O)n2C	-1	2	-7	9.7*	-1	1
CCOC(=O)/C=C1\NC(C)(C)Cc2cc(OC)c(O)cc21	-4	7	-6	1	-6	1
O=C(CCN1CCN(c2ccc(F)cc2)CC1)Nc1ccc(F)cc1	0	4	36	-1	-22	-1
O=C(CN(CCc1ccccc1)C(=O)CN1C(=O)COc2ccccc21)NCc1ccco1	-1	-3	-2	0	-10	-1
Cc1occc1-c1nnc(SCC(=O)NCCc2ccccc2)n1C(C)c1ccccc1 (centres undefined)	0	3	7	2	-7	1
COc1ccccc1-c1nnc2sc(-c3cnccn3)nn12	-2	-9	1	0	-7	-1
CCn1nnc(-c2ccccc2NS(=O)(=O)c2ccc(C(=O)OC)cc2)n1	-4	34*	21	-2	51	-1
Cc1c(CN2CCN(c3cccc(C(F)(F)F)c3)CC2)c(=O)n(-c2ccccc2)n1C	1	2	1	60*	8	0
Cc1ccc(-n2c(SCC(N)=O)nnc2-c2cccnc2)c(C)c1	-3	1	-8	-1	3	-2
Cc1cc(N2C(=O)C3C4C=CC(C4)C3C2=O)no1 (centres undefined)	0	10	1	-1	·	-1
COc1ccc(CCNC(=O)C2CCN(Cc3nc(-c4cccc(Cl)c4)oc3C)CC2)cc1OC	1	-11	1	2	20	-1
CCC(Oc1ccccc1)C(=O)N1CCN(c2ccccn2)CC1 (centres undefined)	-2	4	5	-2	·	0
Cc1ccc(NC(=O)CN(C)S(=O)(=O)c2cccs2)cc1F	1	-44	-11	0	·	·

High-throughput results as filed in PubChem BioAssay.
